Source: PubChem BioAssay
A selection: hits, their analogues and other compounds. The true share with any hit is near 10%.
WT yeast gro inh: growth inhibition of WT yeast, mitochondrial fusion screen; inhibition, % at 10 µM; AID 1362; mitochondrial fusion phenotypic screen, WT strain; 190,000 compounds, 2.1% hits; in the data active = inhibition above about 58%; tested in S. cerevisiae
PMI act satM6P: PMI (human) activation, high substrate. P34949. coupled PMI enzyme assay, resazurin fluorescence, 20 min; hits give high values; 1 = untreated enzyme, 0 = substrate-free blank. activation factor at 20 µM. AID 1216. 190,000 compounds, 0.34% hits;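 active = activation factor of 2 or more at 20 µM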
Target sequence (P34949 whole entry, looked up): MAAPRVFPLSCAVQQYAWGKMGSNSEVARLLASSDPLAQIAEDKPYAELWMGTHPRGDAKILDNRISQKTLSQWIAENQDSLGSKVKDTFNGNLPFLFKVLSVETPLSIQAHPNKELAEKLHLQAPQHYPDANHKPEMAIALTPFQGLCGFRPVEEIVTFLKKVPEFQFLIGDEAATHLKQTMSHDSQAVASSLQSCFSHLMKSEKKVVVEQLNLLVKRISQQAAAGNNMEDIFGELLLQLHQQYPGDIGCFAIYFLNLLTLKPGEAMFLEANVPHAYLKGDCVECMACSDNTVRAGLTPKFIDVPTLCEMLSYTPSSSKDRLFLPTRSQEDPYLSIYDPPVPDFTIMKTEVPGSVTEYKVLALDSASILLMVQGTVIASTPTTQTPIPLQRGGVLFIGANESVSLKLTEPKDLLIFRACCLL
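Test system: human phosphomannose isomerase with PGI, G6PDH, diaphorase coupling enzymes; amount: 15 ng/mL PMI; incubation: enzyme reaction with compound 20 min at room temperature; technique: resorufin fluorescence (Ex 544/Em 590 nm) from resazurin via diaphorase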
PMI act: increases human mannose-6-phosphate isomerase activity; P34949; purified human PMI, coupled resazurin fluorescence, 20 min; hits give high values; 1 = vehicle control, 0 substrate-free wells; activation factor at 20 µM; 190,000 compounds, 0.005% hits; AID 1214;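 active = activation factor of 2 or more at 20 µM, relative to plate controls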
Diaphorase act: activates diaphorase or chemically reduces, flagging diaphorase assay artifacts; Diaphorase/resazurin coupled assay, resorufin fluorescence, 16 min; hits give high values; 1 = vehicle wells, 0 = NADH-free wells; 190,000 compounds, 0.005% hits; activation factor at 20 µM; AID 1229;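 active = diaphorase activity raised at least twofold by the compound at 20 µM; inactive = activation factor below 2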
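Assay system: bacterial diaphorase enzyme (C. kluyveri) / Input: enzyme 0.07 U/mL final / Medium: 50 mM HEPES pH 7.4 with 4.542 mM MgCl2, 0.005% Tween 20 / Doses: single compound dose of 20 µM, 1% DMSO final / Incubation: 16 min enzyme reaction, ambient temperature / Signal: fluorescence, excitation 544 nm and emission 590 nm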
Lmaj promast: reduces viability of Leishmania major promastigotes. resazurin fluorescence viability. inhibition, % at 10 µM. 200,000 compounds, 9% hits; in the data active = inhibition above about 50%;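 note: promastigotes grown with compound for 44 hours at 28 °C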
Active calls of the source: *.

Results for CCn1c(NC(=O)c2ccc(C)cc2)c2ccccc2nc1=O ?
WT yeast gro inh: -18; PMI act satM6P: 1; PMI act: 1; Diaphorase act: 1; Lmaj promast: 77*

How did CCOC(=O)N1CCN(S(=O)(=O)c2ccc(C(=O)Nc3ccc4c(c3)C(=O)NC4=O)cc2)CC1 do in these assays?
WT yeast gro inh: 8; PMI act satM6P: 0.9; PMI act: 0.9; Diaphorase act: 0.8; Lmaj promast: 56*

How did N=c1c2c(ncn1CCN1CCOCC1)Oc1ccc3ccccc3c1C2c1ccccc1 (centres undefined) do in these assays?
WT yeast gro inh: -4; PMI act satM6P: 1; PMI act: 1.1; Diaphorase act: 1; Lmaj promast: 99*

Results for Cc1cccc(-c2ncc(CN3CCCC(CO)(Cc4ccccc4C)C3)cn2)c1 (centres undefined) ?
WT yeast gro inh: 60*; PMI act satM6P: 0.8; PMI act: 0.8; Diaphorase act: 0.8; Lmaj promast: 15

What do the screens show for `C=CCc1ccccc1OCCNCc1ccccc1`?
WT yeast gro inh: 12; PMI act satM6P: 1; PMI act: 1.1; Diaphorase act: 0.9; Lmaj promast: 71*

How did CCOC(=O)N1CCN(CCC(=O)Nc2ccc(OC)cc2)CC1 do in these assays?
WT yeast gro inh: -4; PMI act satM6P: 1; PMI act: 0.9; Diaphorase act: 0.9; Lmaj promast: 1

Results for CCOc1cc(C=O)cc(Br)c1OCC(=O)NCCc1ccccc1 ?
WT yeast gro inh: 10; PMI act satM6P: 0.8; PMI act: 0.9; Diaphorase act: 0.8; Lmaj promast: 46

How did CC(C)(C)c1ccc(OCCN2CCCC2)cc1 do in these assays?
WT yeast gro inh: 2; PMI act satM6P: 1; PMI act: 0.9; Diaphorase act: 1; Lmaj promast: 97*

Results for COC(=O)c1onc(-c2c(C)cc(C)cc2C)c1C(=O)OC ?
WT yeast gro inh: 13; PMI act satM6P: 1; PMI act: 1; Diaphorase act: 0.9; Lmaj promast: 8

What do the screens show for `Cc1ccc2nc(N=C(N)N)nc(C)c2c1`?
WT yeast gro inh: 11; PMI act satM6P: 1; PMI act: 1.1; Diaphorase act: 1; Lmaj promast: 26

What do the screens show for `CCn1cc(C(=O)NCCCN2CCCC(C)C2)c(=O)c2cc(S(=O)(=O)N3CCc4ccccc4C3)ccc21` (centres undefined)?
WT yeast gro inh: 6; PMI act satM6P: 0.9; PMI act: 0.9; Diaphorase act: 0.8; Lmaj promast: 100*

Results for COc1ccc(OCC(=O)N/N=C(\C)c2ccc(-n3ccnc3)cc2)cc1 ?
WT yeast gro inh: -12; PMI act satM6P: 0.9; PMI act: 0.9; Diaphorase act: 1; Lmaj promast: 20

Results for C/C(=N\NC(=O)C(c1ccccc1)c1ccccc1)c1ccccn1 ?
WT yeast gro inh: 56; PMI act satM6P: 1; PMI act: 1.1; Diaphorase act: 1; Lmaj promast: 100*

How did O=C(Nc1cccc(Cl)c1)c1csc(-c2ccccc2)n1 do in these assays?
WT yeast gro inh: 61*; PMI act satM6P: 1; PMI act: 1; Diaphorase act: 1.1; Lmaj promast: 0

Results for Cc1cccc(N/N=C(\C=N\N)C(=O)c2ccc(Br)cc2)c1 ?
WT yeast gro inh: 77*; PMI act satM6P: 0.8; PMI act: 0.9; Diaphorase act: 0.8; Lmaj promast: 13

How did Cc1cccc(OCCCn2ccnc2)c1 do in these assays?
WT yeast gro inh: -10; PMI act satM6P: 0.9; PMI act: 0.9; Diaphorase act: 0.9; Lmaj promast: 98*

How did CC1(C)CC(N2CCCC2)=CC(=[N+]2CCCCC2)C1 do in these assays?
WT yeast gro inh: -18; PMI act satM6P: 0.8; PMI act: 0.9; Diaphorase act: 1.1; Lmaj promast: 100*

How did C/C(=N\NC(=O)C1CC1c1ccccc1)c1cccc([N+](=O)[O-])c1 (centres undefined) do in these assays?
WT yeast gro inh: 7; PMI act satM6P: 1.1; PMI act: 1.2; Diaphorase act: 1; Lmaj promast: 0

How did COc1ccccc1CN1C[C@@H]2C[C@@H](c3ccc(C)c(C)c3)N3CCC[C@@]23C1=O do in these assays?
WT yeast gro inh: -2; PMI act satM6P: 0.9; PMI act: 1; Diaphorase act: 1.2; Lmaj promast: 33

How did N/C(Cc1ccc(Cl)cc1)=N\OC(=O)c1cccc2ccccc12 do in these assays?
WT yeast gro inh: 98*; PMI act satM6P: 0.8; PMI act: 0.8; Diaphorase act: 0.7; Lmaj promast: 99*

What do the screens show for `Clc1ccccc1OCCn1ccnc1`?
WT yeast gro inh: 17; PMI act satM6P: 1; PMI act: 0.9; Diaphorase act: 0.9; Lmaj promast: 0

How did O=C(CSc1ncnc2c1sc1ccccc12)Nc1ccc(Br)cc1 do in these assays?
WT yeast gro inh: -1; PMI act satM6P: 1; PMI act: 0.9; Diaphorase act: 1; Lmaj promast: 60*

Results for CCc1ccc(NC(=O)c2cccnc2)cc1 ?
WT yeast gro inh: 6; PMI act satM6P: 1; PMI act: 0.9; Diaphorase act: 0.9; Lmaj promast: -7

Results for Cc1c(Cl)c([N+](=O)[O-])nn1CC(=O)NC12CC3CC(CC(C3)C1)C2 ?
WT yeast gro inh: -25; PMI act satM6P: 0.9; PMI act: 0.9; Diaphorase act: 0.8; Lmaj promast: 5

Results for C/C(=N\Nc1cccc(C(F)(F)F)c1)c1ccc(O)cc1 ?
WT yeast gro inh: 17; PMI act satM6P: 2.1*; PMI act: 1.6; Diaphorase act: 0.8; Lmaj promast: 13

How did CNCCOc1ccccc1-c1ccccc1 do in these assays?
WT yeast gro inh: 6; PMI act satM6P: 1; PMI act: 1; Diaphorase act: 0.9; Lmaj promast: 4

What do the screens show for `CC(C)N(Cc1ccccc1)CC(O)COc1ccc(S(=O)(=O)N2CCOCC2)cc1Cl` (centres undefined)?
WT yeast gro inh: -21; PMI act satM6P: 1.1; PMI act: 1.1; Diaphorase act: 1; Lmaj promast: 100*

What do the screens show for `O=C(CCc1ccc(Oc2cc([N+](=O)[O-])cc([N+](=O)[O-])c2)cc1)N1CCCCCC1`?
WT yeast gro inh: 66*; PMI act satM6P: 1; PMI act: 0.9; Diaphorase act: 1; Lmaj promast: 98*

Results for O=C(NC1CCCCC1)C(c1cccnc1)N(C(=O)CCl)c1ccccc1Cl (centres undefined) ?
WT yeast gro inh: -12; PMI act satM6P: 1.1; PMI act: 1; Diaphorase act: 1; Lmaj promast: 68*

What do the screens show for `Cc1cc(OCCCn2cnc3ccccc3c2=O)ccc1[N+](=O)[O-]`?
WT yeast gro inh: 1; PMI act satM6P: 1; PMI act: 0.9; Diaphorase act: 0.9; Lmaj promast: 59*
